aDG glyco up: alpha-DG glycosylation activation; Pro5-aDG cells, alpha-DG glycosylation AlphaScreen (IIH6); 0% Pro5, 100% B10-LARGE cell signal; activation, % at 10 µM; AID 624168; 360,000 tested, 0.22% active;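 active means activation of at least 8% versus controls, or a plate z-score of at least 8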;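 further: Pro5 are CHO cells carrying HIG-tagged alpha-DG that lacks glycosylation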
Jurkat NFkB inh: lowers PMA/ionomycin-induced NF-kB signal in Jurkat cells; PMA/ionomycin-induced NF-kB luciferase reporter, luminescence; 330,000 tested, 0.53% active; inhibition, % at 4 µM; in the data active means inhibition above about 50%
MPTP inh: permeability transition pore inhibition; isolated mouse mitochondria, Ca2+ swelling absorbance, 30 min; inhibition, % at 10 µM; 360,000 tested, 1.4% active;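 active means inhibition of 50% or more, scaled per plate between neutral and stimulator controls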;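 further: 0% = DMSO wells given calcium and 100% = 1 mM EGTA wells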
NR2E3 ag-1: activates human NR2E3 receptor; Q9Y5X4; CHO-S Gal4-NCOR/VP16-NR2E3 two-hybrid, luciferase; inhibition of corepressor binding, % at 3.98 µM; 360,000 tested, 0.35% active;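 active means inhibition above the mean of all tested compounds plus 3 SD, cut at about 70% in these data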;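 further: 0% = DMSO with NR2E3 transfected cells and 100% = cells lacking NR2E3 construct; higher means lower luciferase signal from less NR2E3 corepressor binding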
Target sequence (Q9Y5X4 whole entry, looked up, the tested form may be a part): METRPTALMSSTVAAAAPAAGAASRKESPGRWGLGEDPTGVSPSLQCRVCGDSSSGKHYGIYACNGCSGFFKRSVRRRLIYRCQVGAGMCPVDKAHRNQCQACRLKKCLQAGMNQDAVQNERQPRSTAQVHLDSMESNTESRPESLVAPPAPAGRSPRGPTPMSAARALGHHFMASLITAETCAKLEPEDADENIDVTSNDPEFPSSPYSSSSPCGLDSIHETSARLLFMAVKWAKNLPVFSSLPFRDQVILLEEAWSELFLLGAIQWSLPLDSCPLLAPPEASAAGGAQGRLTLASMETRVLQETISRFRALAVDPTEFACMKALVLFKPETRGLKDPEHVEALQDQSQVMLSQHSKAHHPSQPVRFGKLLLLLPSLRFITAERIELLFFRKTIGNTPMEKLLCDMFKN
697 NFkB inh: inhibitors of the PMA/ionomycin-induced NF-kB reporter in 697 B cells; 697 B-cell NF-kB luciferase reporter, 16 h; inhibition, % at 4 µM; 330,000 tested, 0.33% active; AID 435022; in the data active means inhibition above about 35%
NR2E3 ag-2: agonists of human nuclear receptor NR2E3; Q9Y5X4; GST-NR2E3/biotin-RetCOR TR-FRET, 1536-well; inhibition of corepressor binding, % at 4.78 µM; 320,000 tested, 0.12% active;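 active means percent inhibition above the cutoff of mean plus 3 SD of all tested compounds, set per screening campaign, cut at about 20% in these data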;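 further: 0% = DMSO wells and 100% = biotin wells as full block of FRET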
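System: GST-tagged NR2E3 plus biotinylated RetCOR corepressor; Buffer or medium: pH 7.5 Tris-based buffer; Probe or stimulus: RetCOR corepressor, biotinylated, 7 nM; Doses: compound at 4.8 µM, single dose; Schedule: 5 h incubation at 4 °C; Technique: time-resolved FRET; Evaluation: percent inhibition of TR-FRET ratio; Replication: one well per compound, singlicate testing.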
697 NFkB conf: inhibitors of the PMA/ionomycin-induced NF-kB reporter in 697 B cells, retest. shares compounds with 697 NFkB inh. 2,000 tested, 35% active. inhibition, % at 4 µM. 697 B-cell NF-kB luciferase, 16 h; in the data active means inhibition mostly above about 28%, no sharp cut-off; inactive means mostly below about 22%
Starred values were filed as active, the others as inactive; i = inactive; . = no result given. Hits are enriched below; roughly 2.4% of the tested compounds scored in any of these assays.

SMILES	aDG glyco up	Jurkat NFkB inh	MPTP inh	NR2E3 ag-1	697 NFkB inh	NR2E3 ag-2	697 NFkB conf
COc1ccc(C2C3=C(CCCC3=O)Nc3nc(-c4cc(OC)c(OC)c(OC)c4)nn32)cc1OC (stereo not given)	0	-2	-1	-7	38*	-1	9
Cc1cccn2c(=O)c3cc(C(=O)NC4CCCCC4)c(=N)n(CCN4CCOCC4)c3nc12	0	12	-1	-9	53*	4	39*
Cc1nn(-c2ccc(N3CCCCC3)nn2)c(C)c1CCC(=O)Nc1ccccc1F	0	-38	-1	-19	51*	-5	48*
Cc1csc(NC(=O)CN2C(=O)c3ccccc3C2=O)c1C(N)=O	0	-13	2	-8	-6	0	.
O=C(Cc1ccc(Cl)cc1)Nc1ccc2c(c1)C(=O)NC2=O	0	-1	8	-30	19	2	.
CCN(C(=O)CN1C(=O)NC(c2ccccc2)(c2ccc(C)c(C)c2)C1=O)C1CCCCC1 (stereo not given)	2	29	1	36	44*	0	27*
CCc1cc(CNC(=O)c2cc(COc3ccc(C)nc3)on2)on1	0	-46	-1	-63	-59	4	.
O=C(NC1=NCCS1)c1ccc(Cl)c(Cl)c1	0	-147	-3	-60	-255	2	-186
COc1cc(-c2nc(C(=O)NCC3CCCO3)cc3c2[nH]c2ccccc23)cc(OC)c1OC (stereo not given)	-1	-18	0	9	36*	2	40*
CCCN1CCC(=O)N([C@H](CN=[N+]=[N-])Cc2ccccc2)CC1	0	2	0	-2	-2	0	.
Cc1ccc(NCCC(=O)c2cccs2)cc1	0	-113	-4	-82	-93	-3	.
Cc1cccc(NC2=NC(C)(C)N=C(N)N2)c1	0	40	1	4	-40	-2	.
C(=N\Nc1nc2ccccc2[nH]1)/c1cccc2nccnc12	0	5	1	-97	-341	-5	-110
COC(=O)c1ccc2nc(NC(=O)CSCC(=O)OCC(=O)c3ccccc3)sc2c1	0	-9	1	-59	0	1	.
Cc1ccc(/C=C/c2nc3ccccc3s2)s1	0	-106	0	-18	-381	1	-277
Cc1ccc(N=C/C(C(=O)C(F)(F)F)=C(\O)c2cccs2)cc1	0	-100	0	-114	-360	2	-148
COc1ccc(-c2[nH]c(-c3ccc(C)cc3)nc2SCC(=O)Nc2nccs2)cc1	0	-16	27	-9	3	0	.
CCCc1cc2c(=O)c(-c3ccc4c(c3)OCCO4)coc2cc1OC(=O)c1ccco1	0	-89	5	-87	-186	3	.
c1ccc(C2(CN3CCNC[C@H]3Cc3cccc4ccccc34)CC2)cc1	0	2	0	12	13	0	.
CC(=O)NC(CC(=O)OCC(=O)c1cc(C)ccc1C)c1ccccc1 (stereo not given)	0	14	0	1	15	.	.
O=C(c1ccoc1)N1CCC2(CC1)Oc1ccc(F)cc1C(=O)C21CC(c2ccc(Cl)cc2)=NO1 (stereo not given)	0	18	0	-3	36*	3	19
C=CCNC(=O)CN1C(=O)c2cccc3cccc1c23	0	-12	2	-13	-12	0	.
Cc1oc(-c2ccccc2Cl)nc1CSc1nc2c(c(=O)[nH]1)CCC2	0	10	-2	-2	41*	2	24
Fc1ccc(C(c2nnnn2Cc2ccco2)N2CCN(C3CCCCC3)CC2)cc1 (stereo not given)	0	-2	16	-12	36*	-2	0
Cc1ccc(S(=O)(=O)C(C#N)c2nc3ccccc3nc2N2CCC(C)CC2)cc1 (stereo not given)	0	.	1	-14	.	.	.
SMILES	aDG glyco up	Jurkat NFkB inh	MPTP inh	NR2E3 ag-1	697 NFkB inh	NR2E3 ag-2	697 NFkB conf
CC(=O)N1c2ccc(S(=O)(=O)N3CCC(C(=O)N4CCC(C)CC4)CC3)cc2CC1C (stereo not given)	0	3	0	34	-2	-3	.
CNCCCOc1ccc2c(c1)CCC2	0	13	-1	-25	-1	4	.
Cc1nn(-c2ccccc2)c(N)c1Sc1ccc([N+](=O)[O-])cc1	0	6	1	-17	24	2	.
COc1ccc(OC)c(S(=O)(=O)CC(O)COc2ccccc2Cl)c1 (stereo not given)	0	7	-2	-23	2	3	.
CCN(CC)CCCNC(=O)Cn1nc([N+](=O)[O-])c(Cl)c1C	0	7	-2	3	8	4	.
COc1ccc2nc(NC(=O)c3ccco3)sc2c1	0	-27	-1	-153	-256	0	-320
Cn1cccc1C(=O)OCc1csc(-c2ccccc2)n1	0	-121	0	-190	-292	4	-341
CCOC(=O)N1CCN(c2ncnc3c2[nH]c2ccc(OC)cc23)CC1	1	-8	0	10	37*	1	38*
Cc1noc(C)c1-c1ccc2ncnc(NCC3CCCCN3C)c2c1 (stereo not given)	0	-20	0	12	36*	9	26
O=C(CN1CCOCC1)Nc1ncc(Cc2ccccc2Cl)s1	0	-4	1	-25	-9	-1	.
OCC1(CCOc2ccccc2)CCN(Cc2ccc(OC(F)F)cc2)CC1	0	10	0	31	-9	-2	.
N#CCSc1n[nH]c2nc3c(c(=O)n12)C1(CCCC1)Cc1ccccc1-3	0	1	-14	2	37*	3	4
COCCn1c(C)cc(C(=O)COC(=O)c2cc3c(s2)CCC3)c1C	0	-6	1	-3	8	-2	.
COc1ccc(-c2nc(CS(=O)CC(=O)NCc3ccc4c(c3)OCO4)c(C)o2)cc1OC (stereo not given)	0	-5	0	-17	-21	-1	.
O=C(CSc1nc2[nH]ncc2c(=O)n1-c1ccccc1)N1CCCCCC1	.	0	.	.	1	-2	.
CCNc1nc(C)c2cc(Br)c(=O)n(CC)c2n1	1	26	2	16	41*	5	40*
COC(=O)C1=C(C)N(c2ccc(Cl)cc2)/C(=C/c2ccc(O)cc2)C1=O	0	16	-1	3	36*	-4	29
CCOC(=O)c1ccc(-n2c(CCC(=O)O)ccc2-c2ccc(F)cc2)cc1	0	-24	0	-10	-1	-2	.
CCOc1cc(/C=C2\C(=N)N3N=CSC3=NC2=O)ccc1OS(=O)(=O)c1ccccc1	0	8	2	-23	44*	-2	19
